High-throughput results (PubChem)
Rad51 HR inh: blocks human Rad51 in homologous recombination; 200,000 compounds, 0.085% hits; hRad51 DNA strand exchange, fluorescence dequenching; inhibition, % at 10 µM; Q06609;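 active = inhibition above 40% at the single screening dose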;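 note: 0% = DMSO control wells and 100% = blanks with heterologous ssDNA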
Target sequence (Q06609 whole entry, looked up): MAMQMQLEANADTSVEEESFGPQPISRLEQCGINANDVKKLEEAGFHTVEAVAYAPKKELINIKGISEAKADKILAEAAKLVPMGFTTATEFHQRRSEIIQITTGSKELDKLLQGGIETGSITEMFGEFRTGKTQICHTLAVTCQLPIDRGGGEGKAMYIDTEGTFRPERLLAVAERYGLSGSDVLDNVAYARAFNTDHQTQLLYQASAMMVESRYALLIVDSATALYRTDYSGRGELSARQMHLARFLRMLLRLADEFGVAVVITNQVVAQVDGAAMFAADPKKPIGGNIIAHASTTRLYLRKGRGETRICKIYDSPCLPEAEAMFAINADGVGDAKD
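System: human Rad51 nucleoprotein filaments preassembled on unlabelled ssDNA. Reagent: labelled 47-mer dsDNA for strand exchange. Schedule: 30-min compound preincubation and 15-min exchange, both room temperature. Measured by: FRET fluorescence dequenching, excitation 485 nm, emission 520 nm. Read-out: Fluorescence-based percent inhibition, control- and blank-normalised. Benchmarks: plate controls and plate blanks.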
NPY2 pot ag: human NPY-Y2 potentiation or agonism, primary screen. 220,000 compounds, 0.45% hits. P49146. activation, % at 3.6 µM. AID 1359. cells expressing NPY-Y2, potentiator/agonist read-out; in the data active = activation above about 27%;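 note: cells stimulated with NPY near EC25 plus isoproterenol at EC100; 0% = vehicle plus submaximal agonist and 100% = vehicle plus saturating agonist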
Target sequence (P49146 whole entry, looked up): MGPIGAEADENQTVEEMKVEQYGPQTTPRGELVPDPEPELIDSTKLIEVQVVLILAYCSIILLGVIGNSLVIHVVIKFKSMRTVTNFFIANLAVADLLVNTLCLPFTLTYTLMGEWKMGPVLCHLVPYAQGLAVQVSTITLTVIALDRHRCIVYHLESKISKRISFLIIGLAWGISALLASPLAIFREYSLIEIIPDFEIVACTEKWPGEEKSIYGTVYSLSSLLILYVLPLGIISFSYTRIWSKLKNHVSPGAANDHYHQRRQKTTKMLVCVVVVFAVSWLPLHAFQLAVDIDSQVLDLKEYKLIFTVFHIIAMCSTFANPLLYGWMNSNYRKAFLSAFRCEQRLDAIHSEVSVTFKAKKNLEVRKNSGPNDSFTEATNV
Measles CPE: protection of cells from measles virus; Measles virus-infected cells, CPE protection, absorbance; protection (pct of control), % at 4 µM; 140,000 compounds, 1.5% hits; AID 841; in the data active = protection mostly above about 24%, no sharp cut-off; inactive = mostly below about 26%
NPY-Y2 antag: blocks the human neuropeptide Y Y2 receptor. NPY-Y2 expressing cells, antagonist mode. 140,000 compounds, 0.99% hits. AID 793. inhibition, % at 2.7 µM. P49146; in the data active = inhibition above about 17%;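 note: 0% = vehicle with agonist challenge and 100% = reference antagonist with challenge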
NPY Y1 blocker: NPY-Y1 (human) receptor antagonism; P25929; HEK293-CNG Y1 cells, membrane potential fluorescence; NPY at EC95, then isoproterenol; inhibition, % at 3.6 µM; 200,000 compounds, 1% hits;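 active = inhibition above the campaign mean inhibition of all tested compounds plus 3 SD, cut at about 20% in these data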;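 note: 0% = DMSO wells given NPY plus isoproterenol and 100% = isoproterenol alone without NPY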
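Test system: HEK293 cells co-expressing NPY Y1 receptor and cyclic-nucleotide gated channel; Also added: NPY (25 nM), isoproterenol (1 µM), Ro 20-1724 (25 µM); Compound dosing: one concentration, 3.6 µM, in 0.4% DMSO; Timing: dye 3 h, compound 60 min room temperature, stimulation 45 min; Technique: Membrane-potential fluorescent dye readout.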
NPY-Y1 PAM-ag: human NPY-Y1 potentiation or agonism, primary screen | AID 1304 | NPY-Y1 expressing cells, potentiator/agonist activation | 220,000 compounds, 0.37% hits | P25929 | activation, % at 3.6 µM; in the data active = activation above about 33%, passing the limit was not always enough;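 note: cells stimulated with NPY at EC10 then isoproterenol at EC100; 0% = low agonist plus stimulus and 100% = saturating agonist plus stimulus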
NPY-Y1 antag ct: counter-screen for NPY-Y2 antagonists: human NPY-Y1 antagonism | 710 compounds, 19% hits | AID 1256 | shares compounds with NPY-Y2 antag | cell-based NPY-Y1 antagonism counterscreen | inhibition, % at 3.6 µM; in the data active = inhibition above about 20%;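 note: cells challenged with NPY then isoproterenol with cAMP sensed through a CNG channel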
NPY-Y2 ant conf: confirmation of human neuropeptide Y receptor Y2 antagonists. AID 1257. shares compounds with NPY-Y2 antag. inhibition, % at 2.8 µM. HEK293 NPY-Y2 CNG channel, membrane potential fluorescence. 710 compounds, 32% hits;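 active = mean inhibition of triplicate wells above the hit cutoff set in the primary screen, cut at about 17% in these data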;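 note: 0% = DMSO with NPY challenge and 100% = BIIE0246 high control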
* marks the source's active call; other numbers are inactive results; · = not tested or not shown. Shown are actives, neighbours in structure and some others; about 2.8% of the full set was active somewhere.

SMILES | Rad51 HR inh | NPY2 pot ag | Measles CPE | NPY-Y2 antag | NPY Y1 blocker | NPY-Y1 PAM-ag | NPY-Y1 antag ct | NPY-Y2 ant conf
CC(c1ccccc1)N(CCC(c1ccccc1)C1CCOC(C)(C)C1)C(=O)c1ccco1 (centres undefined) | -3.5 | -18.2 | 21.6 | 10.9 | 16.3 | -52.3 | · | ·
CNCc1ccccc1Sc1ccc(OC)cc1 | · | -17.2 | 8.7 | 19.5* | 5.0 | -33.9 | 1.9 | 6.0
CCCCCCNS(=O)(=O)c1ccc(NC(=O)C2CCCO2)cc1 (centres undefined) | · | -5.0 | 22.4 | 31.2* | 2.1 | -11.9 | 8.3 | 29.2*
C/C(Cl)=C/Cn1c(NCCN(C)C)nc2c1c(=O)n(C)c(=O)n2C | -0.2 | 18.2 | 5.5 | -0.9 | -4.3 | 36.5 | · | ·
Cc1nc(-n2nnc3ccccc32)c2c3c(sc2n1)CCCC3 | -5.8 | -36.4 | 18.4 | 21.9* | 15.2 | -22.7 | 10.7 | 9.6
CCCCCC(=O)Nc1ccccc1N1CCOCC1 | 4.9 | -2.5 | 15.3 | 0.1 | -2.9 | 2.9 | · | ·
CC(=O)NC(CC(=O)N(C)Cc1cccc(Cl)c1Cl)c1ccccc1 (centres undefined) | 19.0 | 13.2 | · | · | 1.6 | 18.5 | · | ·
O=C(Cn1nc(-c2ccccc2)nc1-c1ccccc1)OC1CCCCC1 | -2.9 | -20.6 | 10.7 | 19.4* | 8.3 | -25.4 | 8.5 | 6.3
O=C(c1ccco1)N(CCCN1CCOCC1)c1nc(-c2ccc(F)cc2)cs1 | 8.7 | -15.5 | 1.2 | 19.0* | 9.4 | -30.3 | 15.7 | 12.9
CCSc1nc2ccccc2c(=O)n1CCc1ccc(OC)c(OC)c1 | 13.0 | -4.5 | · | · | · | 19.6 | · | ·
O=C(NCc1cccnc1)/C(=C\c1ccc(-c2ccc(Br)cc2)o1)S(=O)(=O)c1ccccc1 | 3.6 | -24.5 | 0.5 | 7.4 | 11.9 | -57.1 | · | ·
O=C(Nc1nc(-c2ccccc2)cs1)c1cccs1 | -4.6 | -9.0 | 1.1 | 2.5 | 7.5 | -6.6 | · | ·
COC(=O)c1nn(-c2ccccc2)c(Cl)c1/C=N/OCc1ccc(C)cc1 | -8.0 | 11.9 | 29.3 | 4.0 | 8.0 | 7.2 | · | ·
COc1cccc(Nc2nc(NCC3CCCO3)c3ccccc3n2)c1 (centres undefined) | -6.7 | -4.7 | 23.0 | 24.4* | 15.3 | -20.3 | 21.1* | 13.8
CN1CCN(c2ccccc2NC(=O)c2ccc(-c3ccc(Cl)cc3Cl)o2)CC1 | -10.0 | -9.4 | 6.1 | 17.2* | 8.3 | -66.2 | 11.7 | 24.7*
O=c1c2ccccc2nc2c3ccccc3c(NCCN3CCOCC3)nn12 | -2.9 | -17.8 | 11.7 | 20.4* | 13.8 | -40.3 | 16.9 | 24.6*
CCC(c1nnnn1Cc1ccc2c(c1)OCO2)N1CCN(c2ccc(F)cc2)CC1 (centres undefined) | · | 8.5 | 6.3 | 19.1* | 15.4 | 0.8 | 8.3 | 8.1
CC1Cc2ccccc2N1C(=O)CN1CCC(n2nnc3cc(C(F)(F)F)ccc32)CC1 (centres undefined) | 0.3 | -1.4 | 8.5 | 0.6 | -5.2 | 12.7 | · | ·
Cn1c(-c2sc3ccccc3c2Cl)n[nH]c1=S | 2.3 | -26.1 | 4.1 | 17.3* | 18.3 | -29.8 | 14.8 | 12.1
Cc1cccc(NC(=S)NNC(=S)NCc2ccccc2)c1 | -4.1 | -7.4 | 6.2 | 29.1* | 10.2 | 18.7 | 16.8 | 22.3*
Cc1nn(Cc2ccccc2)c(Cl)c1C(=O)OCc1nnc(-c2ccc(Cl)cc2)o1 | -4.2 | -4.0 | 3.2 | 18.8* | 7.5 | -53.0 | 10.8 | 6.9
O=C(NC(c1ccccc1)c1ccccc1)C1(c2cccs2)CCOCC1 | 0.1 | -3.4 | 14.6 | 17.6* | 15.5 | 4.6 | 6.1 | 4.9
C/C(CC1CC(COCC(C)C)OC1=O)=N\NC(N)=S (centres undefined) | 4.8 | -9.9 | 5.1 | 27.0* | 2.6 | -13.6 | 1.5 | 1.1
Cc1nc(SCC(=O)O)c(C#N)c(C)c1CC(=O)c1ccccc1 | -0.9 | 0.9 | · | · | 0.6 | 3.8 | · | ·
Cc1cc([N+](=O)[O-])nn1CCCC(=O)NCc1ccc(F)cc1 | 11.7 | 1.1 | · | · | 5.5 | 12.8 | · | ·
SMILES | Rad51 HR inh | NPY2 pot ag | Measles CPE | NPY-Y2 antag | NPY Y1 blocker | NPY-Y1 PAM-ag | NPY-Y1 antag ct | NPY-Y2 ant conf
CCC(c1nnnn1Cc1ccc2c(c1)OCO2)N1CCN(c2ccccc2)CC1 (centres undefined) | 6.8 | -40.6 | 8.6 | 17.5* | 19.9 | -24.0 | 13.1 | 7.9
O=C(CSc1nnc(-c2ccc(F)cc2)c2ccccc12)Nc1ccccc1 | 8.3 | 1.0 | 11.8 | -0.1 | 2.5 | -8.6 | · | ·
CCc1cccc(CC)c1NC(=O)COC(=O)c1ccccc1-c1nc2ccccc2s1 | 4.1 | 14.5 | 12.6 | 19.7* | 9.2 | -18.7 | 14.4 | 21.2*
COc1ccccc1N=Nc1nc(-c2ccccc2)c(-c2ccccc2)[nH]1 | · | 21.8 | 6.0 | -3.3 | -7.0 | 25.7 | · | ·
O=C(Nc1ccc(N2CCOCC2)cc1)c1ccc([N+](=O)[O-])cc1 | · | -4.3 | · | · | -2.5 | 5.0 | · | ·
COc1ccc(NC(=O)/C(Cl)=C(/Cl)S(=O)(=O)Cc2ccc(C)cc2)cn1 | -3.6 | 1.6 | -1.5 | 1.9 | -0.6 | 2.0 | · | ·
COc1cccc(C(=O)Nc2nnc(-c3ccc(Cl)cc3)o2)c1 | 5.2 | · | · | · | · | · | · | ·
COC(=O)c1sccc1N(C)S(C)(=O)=O | -4.8 | -11.2 | · | · | 3.2 | 1.5 | · | ·
CCNCc1ccc(OCc2ccccc2F)c(OC)c1 | 1.1 | -3.0 | · | · | 2.6 | -17.2 | · | ·
Cc1ccc(NC(=O)COC(=O)c2ccccc2-c2nc3ccccc3s2)c(C)c1 | 4.6 | -8.2 | 24.9 | 6.0 | 4.4 | 4.6 | · | ·
CCOC(=O)C(NC(=O)Nc1ccc(C(N)=O)cc1)(c1ccccc1)C(F)(F)F (centres undefined) | -10.6 | -4.0 | 3.4 | 3.0 | 5.0 | -13.1 | · | ·
O=c1c2ccccc2nc(SCc2cccc(F)c2)n1Cc1ccco1 | -4.1 | -2.2 | 21.7 | 19.3* | 17.6 | -20.6 | 8.8 | 12.7
CCC(C)N=C1Sc2nc3ccc(C)cc3cc2CN1CCOC (centres undefined) | 4.8 | -6.6 | · | · | 3.6 | 7.6 | · | ·
Cc1ccc(-c2nnc3sc(C4COc5ccccc5O4)nn23)cc1 (centres undefined) | 0.2 | -0.3 | 7.4 | 17.9* | 0.6 | 6.4 | 19.1 | 15.2
COc1ccccc1OCc1nc(C#N)c(N2CC(C)CC(C)C2)o1 (centres undefined) | · | -3.2 | 4.1 | 17.9* | 15.4 | -36.6 | 9.5 | 6.2
c1ccc(-c2csc3ncnc(N4CCc5ccccc5C4)c23)cc1 | 20.8 | -16.8 | 7.8 | 10.2 | 6.1 | -7.0 | · | ·
CCOC(=O)c1ccc(Nc2nc(C(=O)OCC)nc3ccccc23)cc1 | 0.9 | -2.9 | 2.8 | -0.1 | 1.7 | 7.7 | · | ·
CCCc1nnc2n1N=C(c1ccc(OC)c(OC)c1)CS2 | -6.9 | -6.0 | 12.4 | 19.4* | -0.8 | -25.1 | 6.3 | 7.8
